Rows were chosen to be rich in hits. Some 2.6% of all compounds tested hit in one or more screens of this group.
MITF act: activators of MITF-driven TRPM1 promoter activity in SK-MEL-5 cells. activation, % at 12.5 µM. 300,000 tested, 0.75% active. SK-MEL-5 TRPM1-promoter luciferase, 24 h; % of positive control, neutral wells = 0;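 active means mean activation of at least 80% with every replicate also reaching 80%; inconclusive means mean reaches 80% but some replicate falls short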;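 further: 0% = neutral control wells and 100% = parthenolide positive control wells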
esBAF inh: SWI/SNF esBAF complex inhibition; AID 602393; 350,000 tested, 2% active; reporter increase, % at 12.5 µM; mouse ES cells, Bmi1-luciferase knock-in reporter, 24 h; 100% = twice the neutral-well signal; in the data active means activation above about 40%; inconclusive means no clear call, values can overlap the other calls;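 further: 0% = median of the plate's neutral control wells and 100% = double that signal; a rise in the Bmi1 reporter signal indicates esBAF inhibition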
Vif imaging: HIV Vif inhibition; inhibition, % at 7.49 µM; HEK293T cells, Vif self-association by quenched fluorescence, imaging, 24 h; 340,000 tested, 0.35% active; in the data active means inhibition above about 50%, passing the limit was not always enough; inconclusive means no clear call, values can overlap the other calls; inactive means below about 31%
Wnt bcat act: activates Wnt/beta-catenin signaling in a reporter cell assay. activator, plate reader. activation, % at 9.35 µM. 300,000 tested, 1.2% active. AID 743398; in the data active means activation above about 30%, passing the limit was not always enough; inconclusive means no clear call, values can overlap the other calls;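 further: 0% = neutral control wells and 100% = positive control wells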
XiGFP reactiv: activators of X-chromosome reactivation in mouse fibroblasts; AID 743238; XiGFP mouse fibroblasts, % GFP-positive cells imaging, 3 d; cells co-treated with 5-aza-dC sensitizer; scaled so ellipticine positive control = 100%; activation, % at 7.58 µM; 360,000 tested, 0.055% active;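 active means mean normalized replicate activation at least 10% and every replicate at or above 10%; inconclusive means only one of the two criteria met; inactive means mean below 10% and not all replicates reach 10%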;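 further: 0% = median of on-plate neutral control wells and 100% = ellipticine 6 µM median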
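System: SV40-immortalized XiGFP fibroblast cells, line 68-5-11 / Incubation: 3-day compound exposure, then 15 min fixation at room temperature / Compound: single concentration per compound, delivered by pin transfer / Buffer or medium: DMEM plus 5-aza-dC sensitizer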
* marks the source's active call; other numbers are inactive results; ? = inconclusive; . = not tested or not shown.

SMILES	MITF act	esBAF inh	Vif imaging	Wnt bcat act	XiGFP reactiv
Cc1ccc2c(c1)NC(=O)c1cccnc1N2	52.1	63.3*	-0.4	1.0	.
OCC1OC(n2cnc3c(NC4CCCC4)ncnc32)C(O)C1O (configuration not stated)	-9.0	1.9	?	0.1	-0.1
C[C@H](CO)N1C[C@H](C)[C@H](CN(C)C(=O)c2ccccc2)OCCCC[C@H](C)Oc2ccc(NC(=O)Nc3ccc4c(c3)OCO4)cc2C1=O	.	2.8	.	.	0.3
CC(c1ccco1)N(C(=O)COc1ccc(Cl)cc1Cl)c1ccccn1 (configuration not stated)	104.7*	27.3	-2.2	17.6	.
N/C(=N\OC(=O)COc1cc(Cl)c(Cl)cc1Cl)c1ccccn1	73.9	.	-0.3	16.2	0.1
O=C(CCS(=O)(=O)c1ccccc1)NCCS(=O)(=O)c1ccccc1	-11.4	.	3.3	0.0	0.0
COc1ccc(/C=C/C(=O)c2cc3c(cc2N)OCO3)cc1	56.5	.	-1.9	51.5*	0.0
O=C(Cc1ccncc1)Nc1ccc2c(c1)[C@H]1C[C@@H](CC(=O)N3CCCCC3)O[C@H](CO)[C@H]1O2	.	.	.	.	0.0
N/C(=N\OC(=O)COc1ccc(Cl)cc1Cl)c1cccnc1	141.6*	56.4*	18.9	29.7	0.3
O=C(CCSc1ccc(Cl)cc1)NC12CC3CC(CC(C3)C1)C2	.	50.0*	-14.4	14.1	.
Cc1ccnc(NC(=O)c2oc3ccccc3c2C)c1	5.7	-12.1	-8.8	-4.8	0.3
COc1ccc(-n2ncc3c(Nc4cccc(C)c4)ncnc32)cc1	120.2*	35.0	-8.1	-2.9	.
COc1cccc(/C=N/NC(=O)c2cccs2)c1	.	25.2	-10.7	40.1*	0.2
CSc1nnc2c(n1)c(C)nn2-c1cccc(C)c1	.	45.3*	-17.1	37.5*	.
Cc1ccc(C)c(C(=O)CSc2nnnn2C(C)C)c1	45.0	51.4*	1.0	.	.
C[C@H](CO)N1C[C@H](C)[C@@H](CN(C)C(=O)CN(C)C)Oc2ncc(-c3ccc(F)cc3)cc2C1=O	.	1.6	.	.	-0.9
COc1ccc(-c2cc3cc4c(cc3cn2)OCO4)cc1	21.8	-31.8	-1.3	36.7*	0.0
C[C@H](CO)N1C[C@H](C)[C@@H](CN(C)Cc2ccccc2)Oc2ncc(-c3cccc(F)c3)cc2C1=O	.	-2.8	.	.	-0.3
CCOC(=O)c1sc(N/N=C/c2cccc(C)c2)nc1C	98.6*	57.9*	18.7	18.3	.
C[C@H](CO)N1C[C@H](C)[C@@H](CN(C)CC2CCCCC2)Oc2c(NC(=O)Cc3cn(C)c4ccccc34)cccc2C1=O	.	.	.	.	0.2
CC(C)NC(=O)N(C)C[C@@H]1Oc2c(cccc2N(C)C)C(=O)N(C)C[C@@H]1C	.	.	.	.	-0.1
Cc1ccc(C)c(OCc2cc(C(=O)N3CCOCC3)no2)c1	73.6	49.7*	-5.1	15.0	0.1
C[C@@H]1CN([C@H](C)CO)C(=O)Cc2cc(NC(=O)CCC(F)(F)F)ccc2O[C@@H]1CN(C)Cc1ccc(Cl)c(Cl)c1	.	-3.4	.	.	-0.5
OC[C@H]1O[C@@H](n2cnc3c(NCc4ccco4)ncnc32)[C@H](O)[C@@H]1O	-64.8	36.1	6.0	-26.9	-0.3
O=C(Nc1ccccc1Cl)c1cc(C2CCCN(C(=O)OCCF)C2)on1 (configuration not stated)	.	?	7.6	14.5	0.1
SMILES	MITF act	esBAF inh	Vif imaging	Wnt bcat act	XiGFP reactiv
CCOC(=O)c1c(C)[nH]c(C(=O)COC(=O)/C=C/c2ccc(O)c(OC)c2)c1C	-6.1	-2.5	50.0*	.	-0.1
C[C@@H]1CN([C@@H](C)CO)C(=O)c2cc(NC(=O)CCC(F)(F)F)ccc2O[C@H]1CN(C)C(=O)Nc1ccc(F)cc1	.	-0.7	.	.	-0.9
CCN1C(=Nc2ccc(Cl)cc2)SC/C1=C\C(=O)OC	?	60.6*	-10.5	13.0	.
C[C@@H]1CN([C@@H](C)CO)C(=O)c2cc(NC(=O)Cc3ccccc3)ccc2O[C@@H]1CN(C)S(=O)(=O)c1ccc(F)cc1	.	-1.6	.	.	0.0
COCCCn1c(=O)/c(=C\c2ccccc2OC(F)F)s/c1=C(/C#N)C(N)=O	15.3	1.8	139.3*	-1.3	0.0
COc1ccc(-c2csc(C(O)c3cccc(OC)c3)n2)cc1 (configuration not stated)	.	10.9	-22.6	1.7	0.1
COc1cccc(-c2cnc3c(NC=O)cc(-c4cccc(NC(C)=O)c4)cn23)c1	.	15.9	-6.8	-1.3	-0.1
CC(C)NC(=O)N(C)C[C@H]1Oc2c(NC(=O)C3CCCCC3)cccc2C(=O)N([C@@H](C)CO)C[C@@H]1C	.	-3.5	.	.	0.4
Fc1ccc(/C=C/c2nnc(-c3cccs3)o2)cc1	66.3	.	5.4	53.2*	0.1
Nc1ncnc2c1ncn2C1OC(C(=O)NC2CC2)C(O)C1O (configuration not stated)	-3.2	-2.0	160.0*	0.3	0.1
CC(C)(C)c1ccc(/C=C/C(=O)N2CCOCC2)cc1	53.6	.	9.1	-3.6	0.1
Cc1ccc2c(CN(C)Cc3cccc(F)c3)cc(=O)oc2c1C	34.8	49.7*	-7.2	5.9	-0.1
Cc1ccc(C(=O)Nc2ccc(C(=O)N/N=C/c3c[nH]c4ccccc34)cc2)cc1	1.0	.	3.2	7.3	-0.1
CCOC(=O)c1ccc(NC(=O)CC2NCCNC2=O)cc1 (configuration not stated)	7.0	2.1	.	-0.4	.
CCc1ccc(NC(=O)c2sc3nc4n(c(=O)c3c2C)CCC4)cc1	33.2	43.6*	-4.6	10.4	0.0
COCc1nnc(NC(=O)c2ccco2)s1	.	45.0*	1.7	.	.
O=C(NCC[C@@H]1CC[C@H](NC(=O)C2CCCC2)[C@@H](CO)O1)Nc1ccc(Cl)cc1	.	20.5	.	.	0.0
Cc1cccc(NC(=O)CSc2nc3ccccc3o2)c1	.	46.8*	-2.8	.	.
COc1ccccc1/C=C/c1ccc2cccc(O)c2n1	5.3	67.0*	-3.4	27.1	0.1
Cc1ccc(N(C)/N=C/c2ccc(Cl)cc2Cl)nn1	98.8*	42.3*	-6.9	1.9	0.2
CS(=O)(=O)n1c2ccccc2c(=O)n1-c1ccccc1CCl	.	55.5*	1.7	4.9	-0.1
COc1cccc(NC(=O)c2cccc(C(=O)Nc3cccc(OC)c3)c2)c1	.	-0.8	-0.1	-0.4	0.1
O=C(c1ccccc1)c1ccc(-c2ccc(O)cc2)cc1	24.0	76.2*	-2.7	35.3*	0.0
Cc1ccc2c(c1)COc1c3ccc(C(=O)O)cc3nn1-2	-68.5	1.8	.	-1.3	0.0
O=c1[nH]c2ccccc2cc1-c1nnn(-c2ccc(Cl)c(Cl)c2)n1	-2.3	1.2	16.6	2.7	-0.1
SMILES	MITF act	esBAF inh	Vif imaging	Wnt bcat act	XiGFP reactiv
COc1ccc(-c2cn3cc(C)ccc3n2)cc1Br	11.0	.	.	18.0	0.0
COCCNc1oc(-c2ccc(C)cc2)nc1C#N	66.0	65.3*	1.7	.	.
O=C(CN(C(=O)c1ccccc1)C(=O)c1ccccc1)OCc1ccccc1	3.4	2.7	77.5*	-4.1	0.1
COc1ccc(-c2nc3ccc(C)cn3c2NCc2ccc3c(c2)OCO3)cc1	12.2	13.6	10.8	?	0.4
CCn1ncc(C(=O)Nc2cccc(Cl)c2)c1C	52.9	53.4*	-5.8	22.9	0.0
CNC[C@@H]1Oc2c(NC(=O)NC(C)C)cccc2C(=O)N(C)C[C@@H]1C	.	.	.	.	0.2
COc1ccc(Nc2oc(-c3ccccc3)nc2C#N)cc1	61.3	47.1*	-0.6	23.5	-0.2
O=c1c2ccccc2nc2n1CCc1c-2[nH]c2ccccc12	39.0	27.5	1.8	40.7*	-0.1
O=C(C[C@H]1CC[C@@H]2[C@H](COC[C@H](O)CN2C(=O)c2cccnc2)O1)NC1Cc2ccccc2C1	.	-3.6	.	.	0.1
Fc1ccc(/C=N/Nc2nc3ccccc3[nH]2)cc1F	70.2	.	-4.9	6.9	0.0
COc1ccc(-c2noc(C3CCCN(C(=O)Nc4ccccc4)C3)n2)cc1 (configuration not stated)	3.5	59.1*	-8.4	-0.5	0.3
